Calls of active or inactive are those of the source. The calls are words filed in the database; no cut-off is given here.
Assays:
[1] = target: T1, ATP-citrate synthase (Homo sapiens) (UniProt P53396); assay: Binding affinity to ACYL in human PC9 cells incubated for 1 hr by ABPP-SILAC assay; assay type: cell-based
T1 sequence (whole entry): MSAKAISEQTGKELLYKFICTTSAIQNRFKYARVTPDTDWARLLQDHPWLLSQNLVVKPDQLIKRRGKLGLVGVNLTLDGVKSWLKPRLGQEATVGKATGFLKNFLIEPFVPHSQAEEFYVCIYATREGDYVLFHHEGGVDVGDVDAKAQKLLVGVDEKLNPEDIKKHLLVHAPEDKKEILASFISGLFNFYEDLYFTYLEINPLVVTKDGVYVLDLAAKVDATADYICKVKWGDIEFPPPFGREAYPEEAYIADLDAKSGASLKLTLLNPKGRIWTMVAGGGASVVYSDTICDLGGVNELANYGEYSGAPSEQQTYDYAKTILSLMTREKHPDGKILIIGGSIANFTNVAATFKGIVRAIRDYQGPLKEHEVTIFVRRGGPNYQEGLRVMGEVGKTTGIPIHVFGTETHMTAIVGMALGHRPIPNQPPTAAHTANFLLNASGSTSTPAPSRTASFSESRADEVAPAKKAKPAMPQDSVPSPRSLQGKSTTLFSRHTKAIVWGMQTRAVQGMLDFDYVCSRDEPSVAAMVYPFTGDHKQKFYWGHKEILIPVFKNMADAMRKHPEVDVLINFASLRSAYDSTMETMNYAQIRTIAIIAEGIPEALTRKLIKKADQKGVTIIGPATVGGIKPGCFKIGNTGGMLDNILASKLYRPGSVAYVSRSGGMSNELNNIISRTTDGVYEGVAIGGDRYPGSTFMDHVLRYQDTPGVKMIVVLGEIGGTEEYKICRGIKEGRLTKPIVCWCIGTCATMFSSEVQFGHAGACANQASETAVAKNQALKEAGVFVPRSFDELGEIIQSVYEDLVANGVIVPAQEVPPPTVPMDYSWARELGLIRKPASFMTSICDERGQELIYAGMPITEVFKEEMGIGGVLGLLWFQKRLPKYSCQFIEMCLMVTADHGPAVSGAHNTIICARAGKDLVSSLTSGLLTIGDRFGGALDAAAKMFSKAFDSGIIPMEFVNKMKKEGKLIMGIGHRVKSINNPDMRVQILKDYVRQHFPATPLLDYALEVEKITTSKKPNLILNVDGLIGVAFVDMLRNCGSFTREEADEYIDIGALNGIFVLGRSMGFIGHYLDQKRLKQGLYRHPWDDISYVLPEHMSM
Summary of the method: (§1)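 PC-9 cells passaged at least six times in SILAC DMEM with 10% dialyzed FBS plus 100 µg/mL light or 13C/15N-labeled Arg/Lys. Heavy cells got ABPP probe (1 µM) and light cells DMSO, 1 h at 37 °C. Cells mixed 1:1, sonicated, spun at 100,000g, protein normalized to 1 mg/mL. Click biotin-azide, streptavidin bead pulldown 16 h at 4 °C, SDS-PAGE, on-bead trypsin digestion, LC-MS/MS.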

[2] = tested on: MDA-MB-231; assay: Antiproliferative activity against human MDA-MB-231 cells assessed as reduction in cell viability incubated for 24 hrs by MTT assay; assay type: functional, cell-based; conditions: MDA-MB-231, 24 h
Summary of the method: (§2)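 Cells seeded at 3,500 per well in 10% FBS and left overnight, then exposed to test agent or vehicle in 5% FBS for 24 h. MTT added for 1 h, then medium swapped for DMSO and absorbance read at 560 nm. Viability given as percent of vehicle-treated control. Run in triplicate.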

[3] = target: L-lactate dehydrogenase A chain (Homo sapiens) (UniProt P00338); assay: Binding affinity to LDHA in human PC9 cells incubated for 1 hr by ABPP-SILAC assay; assay type: cell-based; summary of the method: as §1
[4] = target: T2, Pyruvate kinase PKM (Homo sapiens, UniProt P14618); assay: Inhibition of PKM2 in human PC9 cells assessed as down regulation of EGFR expression incubated for 24 hrs by Western blot analysis; assay type: cell-based
Summary of the method: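 PC-9 cells seeded at 5 × 10^5 cells/mL; after 24 h given 0–1 µM compound or DMSO for 24 h. Lysates run on 10% SDS-PAGE, transferred to nitrocellulose, probed for PKM2, EGFR, p-STAT3, STAT3, p-β-catenin, β-catenin and β-actin with HRP secondaries, ECL detection.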
Target sequence in this assay (P14618 2-531 limits assumed): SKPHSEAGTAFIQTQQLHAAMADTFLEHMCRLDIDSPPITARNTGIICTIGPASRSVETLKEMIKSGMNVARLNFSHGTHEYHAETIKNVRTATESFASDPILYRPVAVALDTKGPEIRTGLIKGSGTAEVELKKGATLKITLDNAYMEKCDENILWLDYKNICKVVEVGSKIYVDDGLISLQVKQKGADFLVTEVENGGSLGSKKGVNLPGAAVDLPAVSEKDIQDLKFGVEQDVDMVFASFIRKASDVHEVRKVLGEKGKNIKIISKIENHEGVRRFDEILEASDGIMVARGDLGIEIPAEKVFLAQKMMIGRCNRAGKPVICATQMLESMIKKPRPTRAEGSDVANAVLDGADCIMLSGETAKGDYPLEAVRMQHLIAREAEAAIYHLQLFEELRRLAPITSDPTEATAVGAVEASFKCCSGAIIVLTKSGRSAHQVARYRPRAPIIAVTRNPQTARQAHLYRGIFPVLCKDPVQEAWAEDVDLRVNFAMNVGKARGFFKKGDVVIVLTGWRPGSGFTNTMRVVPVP

[5] = target: T2, Pyruvate kinase PKM; assay: Binding affinity to recombinant human N-terminal His6-tagged PKM2 expressed in Escherichia coli BL21 (DE3) assessed as Cys317-adduct formation by NanoLC-MS/MS analysis
Summary of the method: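 In-house His-tag PKM2 from E. coli BL21(DE3), purified by Ni-NTA then Superdex 200, treated with compound. Reduced with 30 mM DTT at 37 °C for 1 h, alkylated with 30 mM iodoacetamide for 1 h in the dark, trypsin 1:30 w/w overnight at 37 °C. Digests from 6 experiments pooled, 48 nanoLC-MS/MS runs in data-dependent mode, Orbitrap MS1.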
Target sequence in this assay (P14618 2-531 limits assumed): as above

[6] = target: T2, Pyruvate kinase PKM; assay: Inhibition of recombinant human PKM2 expressed in Escherichia coli at 0.125 to 0.5 uM using PEP as substrate incubated for 20 mins by OxiRed probe-based colorimetric assay relative to control
Summary of the method: (§3)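 Recombinant PKM1 or PKM2 incubated with compound at room temperature for 20 min. Remaining activity measured by the same colorimetric kit: PEP + […], PK then pyruvate oxidase, H2O2 read-out. n = 3.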
Target sequence in this assay (P14618 2-531 limits assumed): as above

[7] = target: T2, Pyruvate kinase PKM; assay: Inhibition of recombinant human N-terminal His-tagged PKM1 expressed in Escherichia coli at 0.125 to 0.5 uM using PEP as substrate incubated for 20 mins by OxiRed probe-based colorimetric analysis; summary of the method: as §3
Target sequence in this assay (P14618 whole entry): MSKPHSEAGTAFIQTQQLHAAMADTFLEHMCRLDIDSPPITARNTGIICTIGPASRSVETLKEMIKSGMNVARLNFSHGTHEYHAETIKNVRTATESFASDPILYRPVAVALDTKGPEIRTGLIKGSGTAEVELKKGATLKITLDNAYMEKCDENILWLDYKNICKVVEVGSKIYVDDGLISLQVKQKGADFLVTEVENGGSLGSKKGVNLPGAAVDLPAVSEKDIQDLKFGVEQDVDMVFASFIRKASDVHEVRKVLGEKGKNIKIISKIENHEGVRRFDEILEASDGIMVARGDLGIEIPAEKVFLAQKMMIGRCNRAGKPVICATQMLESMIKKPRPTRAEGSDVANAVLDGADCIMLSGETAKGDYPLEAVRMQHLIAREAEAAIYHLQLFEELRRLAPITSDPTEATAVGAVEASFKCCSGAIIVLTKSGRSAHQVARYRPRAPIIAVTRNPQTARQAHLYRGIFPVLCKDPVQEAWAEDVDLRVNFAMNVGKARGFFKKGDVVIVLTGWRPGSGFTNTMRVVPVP

[8] = target: T3, Citrate synthase, mitochondrial (Homo sapiens) (UniProt O75390); assay: Binding affinity to CS in human PC9 cells incubated for 1 hr by ABPP-SILAC assay; assay type: cell-based; summary of the method: as §1
T3 sequence (whole entry): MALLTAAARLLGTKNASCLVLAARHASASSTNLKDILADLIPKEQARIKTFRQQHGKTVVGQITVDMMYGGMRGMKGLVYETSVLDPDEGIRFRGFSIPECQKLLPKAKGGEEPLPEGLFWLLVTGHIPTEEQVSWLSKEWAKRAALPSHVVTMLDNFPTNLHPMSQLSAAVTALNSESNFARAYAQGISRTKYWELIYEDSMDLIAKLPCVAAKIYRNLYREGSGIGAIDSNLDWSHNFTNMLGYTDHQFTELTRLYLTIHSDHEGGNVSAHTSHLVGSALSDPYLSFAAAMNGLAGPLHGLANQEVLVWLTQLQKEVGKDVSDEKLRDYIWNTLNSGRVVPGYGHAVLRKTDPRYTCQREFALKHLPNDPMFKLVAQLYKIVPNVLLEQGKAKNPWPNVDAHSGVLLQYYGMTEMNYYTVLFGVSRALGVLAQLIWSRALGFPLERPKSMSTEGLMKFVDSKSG

[9] = tested on: NCI-H1975; assay: Antiproliferative activity against human NCI-H1975 cells harboring EGFR mutant assessed as reduction in cell viability incubated for 24 hrs by MTT assay; assay type: functional, cell-based; conditions: NCI-H1975, 24 h; summary of the method: as §2

C#CC(=O)Nc1ccc(-n2nc(CCC(=O)NC)cc2-c2ccc(-c3ccc(C(F)(F)F)cc3)cc2)cc1
Activity [1]: Active | IC50 [2]: 100 nM | Activity [3]: Active | inhibition [4]: Dose-dependent effect | Activity [5]: Active | inhibition [6]: 30% | inhibition (INH) [7]: Not Active | Activity [8]: Active | IC50 [9]: 1000 nM

— ChEMBL document CHEMBL4414568, “Development of Novel Irreversible Pyruvate Kinase M2 Inhibitors” (J Med Chem, 2019)
